Results: ChEMBL document CHEMBL2424614, “A novel p-terphenyl derivative inducing cell-cycle arrest and apoptosis in MDA-MB-435 cells through topoisomerase inhibition” (Eur J Med Chem, 2013)
The source made the active and inactive calls. The rule behind the calls is not given here.

Tests used:
MDA-MB-435 [1] = assay: Cell cycle arrest in human MDA-MB-435 cells assessed as accumulation at sub-G1 phase at 0.25 uM after 24 hrs by propidium iodide staining-based flow cytometry (reference value: 0.79%); format: functional
MDA-MB-435 [2] = assay: Cell cycle arrest in human MDA-MB-435 cells assessed as accumulation at G2/M phase at 0.5 uM after 24 hrs by propidium iodide staining-based flow cytometry (reference value: 14.05%); format: functional
MDA-MB-435 [3] = assay: Induction of apoptosis in human MDA-MB-435 cells assessed as dead cells at 0.5 uM after 24 hrs by annexin-V FITC/propidium iodide staining-based flow cytometry (reference value: 0.61 +/- 0.24%); format: functional
Bos taurus [4] = organism: Bos taurus; assay: Inhibition of calf thymus DNA topoisomerase 1-mediated relaxation of supercoiled pBR322 DNA at 100 uM after 30 mins by Agarose gel electrophoresis
Method in brief: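 Relaxation assay with 0.5 µg supercoiled pBR322 and 1 unit calf thymus Topo I, 20 µL. Buffer: 10 mM Tris–HCl pH 7.9, 150 mM NaCl, 0.1% BSA, 1 mM spermidine, 5% glycerol. Incubated 37 °C for 30 min; stopped with sarcosyl stop solution. 1% agarose gel, 5 V/cm, 2 h, TAE; ethidium bromide stain (0.5 µg/mL), UV. DMSO stocks. At least duplicate.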

MDA-MB-435 [5] = assay: Cell cycle arrest in human MDA-MB-435 cells assessed as accumulation at S phase at 0.5 uM after 24 hrs by propidium iodide staining-based flow cytometry (reference value: 57.11%); format: functional
MDA-MB-435 [6] = assay: Cell cycle arrest in human MDA-MB-435 cells assessed as accumulation at sub-G1 phase at 0.25 to 1 uM by propidium iodide staining-based flow cytometry; format: functional; settings: TDE = time-dependent effect, in the assay text read “G2/M phase” for “sub-G1 phase”
Method in brief: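 PI-stained DNA content of treated MDA-MB-435 cells read by flow cytometry. Sub-G1 population taken as apoptotic cellular fragments; three independent experiments.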

MDA-MB-435 [7] = assay: Cell cycle arrest in human MDA-MB-435 cells assessed as accumulation at sub-G1 phase at 0.5 uM after 24 hrs by propidium iodide staining-based flow cytometry (reference value: 0.79%); format: functional
MDA-MB-435 [8] = assay: Induction of apoptosis in human MDA-MB-435 cells assessed as upregulation of Bax protein expression at 0.25 to 1 uM after 12 hrs by Western blotting analysis; format: functional, cell-based
Method in brief: (§1)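 Treated MDA-MB-435 cells lysed in ice-cold Tris-HCl pH 7.4 buffer with Triton, phosphatase and protease inhibitors. Lysates clarified, boiled in SDS loading buffer, run on 8-12% SDS-PAGE and blotted. Membranes blocked in 5% skim milk, probed with primary antibodies, then peroxidase secondaries with ECL detection. β-actin as loading control.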

MDA-MB-435 [9] = assay: Cytotoxicity against human MDA-MB-435 cells assessed as growth inhibition after 72 hrs by MTT assay; format: functional, cell-based; settings: MDA-MB-435, 72 h
Method in brief: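 MTT assay: cells treated in triplicate with a range of concentrations for 72 h at 37 °C, 5% CO2. Medium replaced, MTT (5 mg/mL) added for 4 h, then SDS/isobutanol/HCl solubiliser overnight. Absorbance read at 590 nm. Inhibition calculated against control and blank wells; IC50 is concentration giving 50% growth inhibition; three independent experiments.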

MDA-MB-435 [10] = assay: Cell cycle arrest in human MDA-MB-435 cells assessed as accumulation at G2/M phase at 1 uM after 24 hrs by propidium iodide staining-based flow cytometry (reference value: 14.05%); format: functional
MDA-MB-435 [11] = assay: Induction of apoptosis in human MDA-MB-435 cells assessed as PARP cleavage after 12 to 24 hrs by Western blotting analysis; format: functional, cell-based; method in brief: as §1
MDA-MB-435 [12] = assay: Induction of apoptosis in human MDA-MB-435 cells assessed as dead cells at 1 uM after 24 hrs by annexin-V FITC/propidium iodide staining-based flow cytometry (reference value: 0.61 +/- 0.24%); format: functional
MDA-MB-435 [13] = assay: Cell cycle arrest in human MDA-MB-435 cells assessed as accumulation at G1 phase at 0.5 uM after 24 hrs by propidium iodide staining-based flow cytometry (reference value: 28.06%); format: functional
MDA-MB-435 [14] = assay: Induction of apoptosis in human MDA-MB-435 cells at 0.25 to 1 uM after 24 hrs by annexin-V FITC/propidium iodide staining-based flow cytometry in presence of N-acetylcysteine; format: functional, cell-based
MDA-MB-435 [15] = assay: Induction of DNA damage in human MDA-MB-435 cells assessed as phosphorylation of p53 at Ser15 at 0.5 uM after 12 hrs by Western blotting analysis; format: functional, cell-based; method in brief: as §1
MDA-MB-435 [16] = assay: Induction of DNA damage in human MDA-MB-435 cells assessed as phosphorylation of ATM at Ser1981 at 0.5 uM after 12 hrs by Western blotting analysis; format: functional, cell-based; method in brief: as §1
MDA-MB-435 [17] = assay: Induction of apoptosis in human MDA-MB-435 cells assessed as dead cells at 2 uM after 24 hrs by annexin-V FITC/propidium iodide staining-based flow cytometry (reference value: 0.61 +/- 0.24%); format: functional
MDA-MB-435 [18] = assay: Induction of apoptosis in human MDA-MB-435 cells assessed as decrease in procaspase 3 expression after 12 to 24 hrs by Western blotting analysis; format: functional, cell-based; method in brief: as §1
MDA-MB-435 [19] = assay: Induction of human apoptosis in MDA-MB-435 cells assessed as upregulation of Bak protein expression at 0.25 to 1 uM after 12 hrs by Western blotting analysis; format: functional, cell-based; method in brief: as §1
MDA-MB-435 [20] = assay: Cell cycle arrest in human MDA-MB-435 cells assessed as increase in cyclin B1 expression at 0.25 to 1 uM after 12 to 24 hrs by Western blotting analysis; format: functional, cell-based; method in brief: as §1
MDA-MB-435 [21] = assay: Induction of apoptosis in human MDA-MB-435 cells assessed as late apoptotic cells at 2 uM after 24 hrs by annexin-V FITC/propidium iodide staining-based flow cytometry (reference value: 0.34 +/- 0.08%); format: functional
Method in brief: (§2)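 MDA-MB-435 cells treated 24 h, stained with annexin V-FITC/PI per kit instructions, analysed by flow cytometry. Quadrant statistics: lower right taken as apoptotic, upper right as necrotic or post-apoptotic necrotic. Representative of three similar experiments.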

MDA-MB-435 [22] = assay: Induction of apoptosis in human MDA-MB-435 cells assessed as viable cells at 0.5 uM after 24 hrs by annexin-V FITC/propidium iodide staining-based flow cytometry (reference value: 98.62 +/- 0.25%); format: functional; settings: MDA-MB-435, 24 h, read-out: Activity; method in brief: as §2
MDA-MB-435 [23] = assay: Cell cycle arrest in human MDA-MB-435 cells assessed as accumulation at G1 phase at 1 uM after 24 hrs by propidium iodide staining-based flow cytometry (reference value: 28.06%); format: functional
Bos taurus [24] = organism: Bos taurus; assay: Induction of calf thymus DNA topoisomerase 1 poisoning activity using pBR322 as substrate assessed as appearance of nicked open circular DNA at 100 uM after 30 mins by Agarose gel electrophoresis
Method in brief: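 Calf thymus Topo I (1 unit) with 0.5 µg pBR322 in relaxation buffer (10 mM Tris-HCl pH 7.9, 150 mM NaCl, 0.1% BSA, 1 mM spermidine, 5% glycerol), 37 °C for 30 min. Stopped with 10% SDS, digested with proteinase K (50 µg/mL) 20 min, run on ethidium bromide-containing 1% agarose gel, 5 V/cm, 2 h. Nicked open circular and linear DNA positions scored; at least duplicate.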

Oc1ccc(-c2ccc(-c3ccc(O)c(O)c3)cc2)cc1
Activity (MDA-MB-435 [1]): 1.04% | Activity (MDA-MB-435 [2]): 38.41% | Activity (MDA-MB-435 [3]): 1.27% | inhibition (Bos taurus [4]): Active | Activity (MDA-MB-435 [5]): 26.38% | Activity (MDA-MB-435 [6]): tde | Activity (MDA-MB-435 [7]): 4.53% | Activity (MDA-MB-435 [8]): Active | IC50 (MDA-MB-435 [9]): < 1000 nM | Activity (MDA-MB-435 [10]): 54.51% | Activity (MDA-MB-435 [11]): Dose-dependent effect | Activity (MDA-MB-435 [12]): 1.03% | Activity (MDA-MB-435 [13]): 30.68% | Activity (MDA-MB-435 [14]): Active | Activity (MDA-MB-435 [15]): inactive | Activity (MDA-MB-435 [16]): inactive | Activity (MDA-MB-435 [17]): 1.7% | Activity (MDA-MB-435 [18]): Dose-dependent effect | Activity (MDA-MB-435 [19]): Active | Activity (MDA-MB-435 [20]): Active | Activity (MDA-MB-435 [21]): 14.35% | viability at 0.5 µM (MDA-MB-435 [22]): 81.6% | Activity (MDA-MB-435 [23]): 22.42% | Activity (Bos taurus [24]): inactive
